The values below come from ChEMBL document CHEMBL3272139, “2,5-Bis(3,4-dimethoxybenzyl)cyclopentylamine, a peripheral dopamine blocking agent” (J Med Chem, 1978).

The species entered for data set [1] is Canis familiaris. Kind of data set: Cardiovascular activity in pentobarbital-anesthesized, morphine-premedicated, atropinized, right femoral artery and vein-cannulated mongrel dog assessed as vasodepression. To be noted: in vivo. In kind it is ADME, organism-based, Canis lupus familiaris. The procedure, abridged:
(§1)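 Mongrel dogs atropinized (1 mg/kg) and checked for autonomic responsiveness with norepinephrine and N-isopropylnorepinephrine (0.1–0.2 µg/kg each). Drugs were given iv via an indwelling venous catheter in 2 mL 0.9% saline. Blood pressure and heart rate were recorded via an arterial catheter. Threshold dose was read from a linear plot of % fall in mean pressure against log dose.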

The species entered for data set [2] is Canis familiaris. Description: Cardiovascular activity in pentobarbital-anesthesized, morphine-premedicated, atropinized, right femoral artery and vein-cannulated mongrel dog assessed as decrease in systolic pressure. In kind it is ADME, organism-based, Canis lupus familiaris. Particulars: in vivo. In a few lines: as §1
Data set [3] is filed under the species Canis familiaris. Description: Cardiovascular activity in pentobarbital-anesthesized, morphine-premedicated, atropinized, right femoral artery and vein-cannulated mongrel dog assessed as decrease in diastolic pressure. Particulars: in vivo. The class given is ADME, organism-based, Canis lupus familiaris. In a few lines: as §1
Data set [4] relates to Canis familiaris. Kind of data set: Cardiovascular activity in pentobarbital-anesthesized, morphine-premedicated, atropinized, right femoral artery and vein-cannulated mongrel dog assessed as decrease in mean blood pressure at 2.4 umol/kg relative to control. Set-up: scale not given: the % may be the effect or the level left. In kind it is ADME, organism-based, Canis lupus familiaris. Particulars: in vivo. In a few lines:
as §1

Data set [5] relates to Canis familiaris. Kind of data set: Cardiovascular activity in pentobarbital-anesthesized, morphine-premedicated, atropinized, right femoral artery and vein-cannulated mongrel dog assessed as time required for decrease in mean blood pressure at 2.4 umol/kg. Particulars: in vivo. In kind it is ADME, organism-based, Canis lupus familiaris. In a few lines:
as §1

Data set [6] concerns Canis familiaris. Kind of data set: Cardiovascular activity in pentobarbital-anesthesized, morphine-premedicated, atropinized, right femoral artery and vein-cannulated mongrel dog at 95 to 120 umol/kg. The class given is ADME, organism-based, Canis lupus familiaris. To be noted: in vivo.
The subject of data set [7] is Canis familiaris. Kind of data set: Cardiovascular activity in pentobarbital-anesthesized, morphine-premedicated, atropinized, right femoral artery and vein-cannulated mongrel dog at 95 to 120 umol/kg in presence of haloperidol. The class given is ADME, organism-based, Canis lupus familiaris. To be noted: in vivo.
Data set [8] has as its system Canis familiaris. Description: Cardiovascular activity in pentobarbital-anesthesized, morphine-premedicated, atropinized, right femoral artery and vein-cannulated mongrel dog at 95 to 120 umol/kg in presence of metoclopramide. In kind it is ADME, organism-based, Canis lupus familiaris. Particulars: in vivo.
Data set [9] has as its system Canis familiaris. Kind of data set: Cardiovascular activity in pentobarbital-anesthesized, morphine-premedicated, atropinized, right femoral artery and vein-cannulated mongrel dog at 95 to 120 umol/kg in presence of propranolol. In kind it is ADME, organism-based, Canis lupus familiaris. To be noted: in vivo.
In data set [10] the test system is Canis familiaris. Kind of data set: Inhibition of norepinephrine-induced chronotropic effects in pentobarbital-anesthesized, morphine-premedicated, atropinized, right femoral artery and vein-cannulated mongrel dog up to 71 umol/kg. In kind it is functional, organism-based. Particulars: Canis lupus familiaris.
For data set [11], the system named is Canis familiaris. Kind of data set: Inhibition of norepinephrine-induced inotropic effects in pentobarbital-anesthesized, morphine-premedicated, atropinized, right femoral artery and vein-cannulated mongrel dog up to 71 umol/kg. The class given is functional, organism-based. Particulars: Canis lupus familiaris.
Data set [12] deals with Canis familiaris. Description: Inhibition of norepinephrine-induced blood pressure effects in pentobarbital-anesthesized, morphine-premedicated, atropinized, right femoral artery and vein-cannulated mongrel dog up to 71 umol/kg. Particulars: Canis lupus familiaris. In kind it is functional, organism-based.
Data set [13] has as its system Canis familiaris. Kind of data set: Inhibition of N-isopropylnorepinephrine-induced chronotropic effects in pentobarbital-anesthesized, morphine-premedicated, atropinized, right femoral artery and vein-cannulated mongrel dog up to 71 umol/kg. The class given is functional, organism-based. Particulars: Canis lupus familiaris.
Data set [14] has as its system Canis familiaris. Description: Inhibition of N-isopropylnorepinephrine-induced inotropic effects in pentobarbital-anesthesized, morphine-premedicated, atropinized, right femoral artery and vein-cannulated mongrel dog up to 71 umol/kg. The class given is functional, organism-based. Particulars: Canis lupus familiaris.
For data set [15], the system named is Canis familiaris. Kind of data set: Inhibition of N-isopropylnorepinephrine-induced blood pressure effects in pentobarbital-anesthesized, morphine-premedicated, atropinized, right femoral artery and vein-cannulated mongrel dog up to 71 umol/kg. The class given is functional, organism-based. Particulars: Canis lupus familiaris.
The species named for data set [16] is Canis familiaris. Kind of data set: Cardiovascular activity in pentobarbital-anesthesized, morphine-premedicated, atropinized, right femoral artery and vein-cannulated mongrel dog assessed as threshold dose required for decrease in mean blood pressure. To be noted: in vivo. The class given is ADME, organism-based, Canis lupus familiaris. The procedure, abridged: as §1

The species named for data set [17] is Canis familiaris. Description: Reduction in dopamine-induced depressor response in pentobarbital-anesthesized, morphine-premedicated, atropinized, right femoral artery and vein-cannulated mongrel dog. The class given is functional, organism-based. Particulars: Canis lupus familiaris. In a few lines:
(§2)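 Atropinized mongrel dogs pretreated with phenoxybenzamine, 5 mg/kg, to remove the dopamine pressor action. Depressor response was evoked with dopamine, 3 µg/kg iv. Test drug was given iv in 2 mL saline. ED50 was taken from a linear plot of log dose vs % antagonism of the dopamine depressor effect.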

For data set [18], the species on record is Canis familiaris. Description: Reduction in dopamine-induced depressor response in pentobarbital-anesthesized, morphine-premedicated, atropinized, right femoral artery and vein-cannulated mongrel dog assessed as threshold dose required for reduction. In kind it is functional, Canis lupus familiaris.
In data set [19] the test system is Canis familiaris. Kind of data set: Reduction in dopamine-induced depressor response in pentobarbital-anesthesized, morphine-premedicated, atropinized, right femoral artery and vein-cannulated mongrel dog at 12 to 17 umol/kg in presence of alpha-adrenergic blocker phenoxybenzamine. The class given is functional, organism-based. To be noted: Canis lupus familiaris. In a few lines: as §2

The species named for data set [20] is Canis familiaris. Kind of data set: Reduction in dopamine-induced depressor response in pentobarbital-anesthesized, morphine-premedicated, atropinized, right femoral artery and vein-cannulated mongrel dog in presence of alpha-adrenergic blocker phenoxybenzamine. In kind it is functional. Particulars: Canis lupus familiaris. In a few lines: as §2
Data set [21] concerns Canis familiaris. Description: Reduction in dopamine-induced depressor response in pentobarbital-anesthesized, morphine-premedicated, atropinized, right femoral artery and vein-cannulated mongrel dog assessed as half life of drug action at 6 ug/kg. Particulars: Canis lupus familiaris. In kind it is functional, organism-based. In a few lines: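 Single atropinized dog given 6 µg/kg test drug iv. Residual blockade was measured every 5 min against a 5 µg/kg dopamine challenge. Half-life came from a linear plot of log residual blockade vs time.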

The subject of data set [22] is Mus musculus. Description: Potentiation of apomorphine-induced sterotypic climbing in Swiss-Webster mouse at 42.5 to 59.4 umol/kg, ip administered 30 mins prior to apomorphine-challenge measured after 5 mins. The class given is functional, organism-based. Particulars: 47.5 to 59.4 umol/kg, in the assay text read “47.5 to 59.4 umol/kg” for “42.5 to 59.4 umol/kg”. The procedure, abridged: (§3)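 Male Swiss–Webster mice (20–30 g) were dosed ip in 0.9% saline. Thirty minutes later they received apomorphine HCl, 1 mg/kg sc. Each mouse was placed in a wire-mesh cage and scored for vertical climbing after about 5 min of exploration, with two scores per animal averaged. Groups had 10 mice, compared with saline controls by two-tailed Student's t test.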

The subject of data set [23] is Mus musculus. Description: Potentiation of apomorphine-induced sterotypic climbing in ip dosed Swiss-Webster mouse administered for 7 days. In kind it is functional.
Data set [24] concerns Mus musculus. Kind of data set: Reduction in apomorphine-induced sterotypic climbing in Swiss-Webster mouse at 0.1 mg/kg, ip administered 30 mins prior to apomorphine-challenge measured after 5 mins. In kind it is functional, organism-based. Further details: dose 0.1 mg/kg. The procedure, abridged:
as §3

Calls of active or inactive are those of the source. Bounds are passed on as bounds.

With `COc1ccc(CC2CCC(Cc3ccc(OC)c(OC)c3)C2N)cc1OC.Cl` (centres undefined), the Activity result in the data set filed under Canis familiaris [1] is given as “Toxic”; in the data set listed under Canis familiaris [2], “Dose-dependent effect”; in the data set filed under Canis familiaris [3], “Dose-dependent effect”; with Canis familiaris [4], 10%; in the data set on Canis familiaris [6], “Toxic”; in the data set on Canis familiaris [7] it was “Toxic”. The Activity entry in the data set on Canis familiaris [8] is “Toxic”; in the data set with Canis familiaris [9], “Toxic”; in the data set listed under Canis familiaris [16] it was 1.2 µmol/kg; in the data set listed under Canis familiaris [17] it was “Dose-dependent effect”; in the data set filed under Canis familiaris [18], 0.7 µmol/kg; in the data set on Mus musculus [23] it was 5.94 µmol/kg. In the data set on Canis familiaris [5], the Time is under 1 min. The inhibition result in the data set with Canis familiaris [10], in the data set on Canis familiaris [11], in the data set with Canis familiaris [12], with Canis familiaris [13], with Canis familiaris [14] and in the data set on Canis familiaris [15] was “inactive” each time. Moreover, the result in the data set on Canis familiaris [19] and with Mus musculus [22] was Active. The 50% effective dose (ED50) in the data set listed under Canis familiaris [20] amounted to 4 µmol/kg. Also, the T1/2 in the data set on Canis familiaris [21] is 18 min.
In the case of `O=C(CCCN1CCC(O)(c2ccc(Cl)cc2)CC1)c1ccc(F)cc1`, the result with Mus musculus [24] was Active.
